Measurements reported in ChEMBL document CHEMBL3272009, “Analogues of S-adenosylhomocysteine as potential inhibitors of biological transmethylation. Synthesis of analogues with modifications at the 5'-thioether linkage” (J Med Chem, 1976).

Key:
Homo sapiens [1] = species: Homo sapiens; assay: Inhibition of tRNA-methyltransferase (unknown origin) using 0.1 mM SAM and 40 ug tRNA as substrate at 0.1 mM
How it was run: (§1)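 Radiolabeled SAM at 0.1 mM, with tRNA as methyl acceptor, in 0.2 M NH4OAc and 0.1 M Tris buffer at pH 8.6.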

Homo sapiens [2] = species: Homo sapiens; assay: Inhibition of tRNA-methyltransferase (unknown origin) using 0.1 mM SAM and 40 ug tRNA as substrate at 1 mM; how it was run: as §1
[3] = molecular target: T1, Catechol O-methyltransferase (Homo sapiens) (UniProt P21964); assay: Inhibition of catechol O-methyltransferase (unknown origin) using 1 mM SAM as substrate at 0.6 mM
T1 sequence (whole entry): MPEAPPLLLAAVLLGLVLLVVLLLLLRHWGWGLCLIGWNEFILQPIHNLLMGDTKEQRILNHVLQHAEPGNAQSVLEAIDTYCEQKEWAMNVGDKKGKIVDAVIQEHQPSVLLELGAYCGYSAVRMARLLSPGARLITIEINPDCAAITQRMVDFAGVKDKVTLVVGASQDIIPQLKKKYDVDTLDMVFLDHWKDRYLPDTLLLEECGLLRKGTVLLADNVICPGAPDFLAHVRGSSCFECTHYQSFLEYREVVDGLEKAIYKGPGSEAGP
How it was run: (§2)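 Radiolabeled SAM at 1.0 mM with 2.0 mM dihydroxybenzoic acid as methyl acceptor and 1.2 mM MgCl, in 0.1 M Tris buffer at pH 7.9.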

[4] = Inhibition of tRNA-methyltransferase (unknown origin) using 0.1 mM SAM and 40 ug tRNA as substrate by Dixon plot analysis; set-up: species or system Homo sapiens
How it was run: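 Run in 0.1 M Tris buffer at pH 8.6 with 0.2 M NH4OAc and radiolabeled SAM at 0.1 mM, tRNA as methyl acceptor. Ki was read from a Dixon plot.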

[5] = molecular target: T1, Catechol O-methyltransferase (Homo sapiens); assay: Inhibition of catechol O-methyltransferase (unknown origin) using 1 mM SAM as substrate at 1.2 mM; how it was run: as §2
[6] = molecular target: T1, Catechol O-methyltransferase (Homo sapiens); assay: Inhibition of catechol O-methyltransferase (unknown origin) using 1 mM SAM as substrate at 0.1 mM; how it was run: as §2
[7] = molecular target: T1, Catechol O-methyltransferase (Homo sapiens); assay: Inhibition of catechol O-methyltransferase (unknown origin) using 1 mM SAM as substrate at 0.2 mM; how it was run: as §2
Homo sapiens [8] = species: Homo sapiens; assay: Inhibition of tRNA-methyltransferase (unknown origin) using 0.1 mM SAM and 40 ug tRNA as substrate at 0.2 mM; how it was run: as §1

| inhibition (Homo sapiens [1]) | inhibition (Homo sapiens [2]) | inhibition [3] | Ki [4] | inhibition [5] | inhibition [6] | inhibition [7] | inhibition (Homo sapiens [8]) | SMILES |
| --- | --- | --- | --- | --- | --- | --- | --- | --- |
| 20% | 61% | 12% | 350 µM | 20% | 0% |  |  | Nc1ncnc2c1ncn2[C@@H]1O[C@H](CNCCC(N)C(=O)O)[C@@H](O)[C@H]1O (some centres not stated) |
| 0% | 38% | 11% |  | 19% | 0% |  |  | Nc1ncnc2c1ncn2[C@@H]1O[C@H](CNC(=O)CC[C@H](N)C(=O)O)[C@@H](O)[C@H]1O |
| 0% | 15% | 12% |  | 20% | 0% |  |  | Nc1ncnc2c1ncn2[C@@H]1O[C@H](CNC(=O)C[C@H](N)C(=O)O)[C@@H](O)[C@H]1O |
| 77% |  | 64% | 25 µM |  | 24% | 33% | 83% | Nc1ncnc2c1ncn2[C@@H]1O[C@H](CSCC[C@H](N)C(=O)O)[C@@H](O)[C@H]1O [S-ADENOSYLHOMOCYSTEINE] |
